Assay [1] deals with Glutamate NMDA receptor. Put plainly: NMDA receptor antagonistic activity was assessed in vitro by deteriming the ability to inhibit glutamate-induced accumulation of [Ca2+] in cultured rat cortical neurons. It is filed as functional. The method in brief: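 Rat (Sprague-Dawley, E18) cerebral hemisphere neurons, trypsin-dissociated, plated on poly-L-lysine at 200 000 cells/cm², used on days 14–16. Assay in serum- and Mg-free HBSS with 1.4 mM CaCl₂, pH 7.4, 37 °C. 30-min exposure to 100 µM L-glutamate (final) plus trace ⁴⁵Ca²⁺, with or without test agent. Baseline subtracted. IC50 from ≥4 half-log concentrations, ≥6 replicates each.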

Assay [2] deals with Mus musculus. The assay can be described thus: NMDA antagonist activity was measured as ataxia (the inability of the mice to cling to screen platform upon its inversion.) tested in vivo. The class given is functional. The method in brief: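 Ataxia was scored in CF-1 mice (22–28 g) on an inverted screen, as failure to cling when the platform was inverted. Scoring was done just before NMDA challenge (25 mg/kg, retrobulbar iv) and after retrobulbar dosing of the test agent in 0.9% saline (5 mL/kg). The result is reported as an ED50.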

For assay [3], the system named is Mus musculus. Put plainly: NMDA receptor antagonist activity of compound was demonstarted in vivo by the inhibition of NMDA-induced lethality in mouse tested in vivo. The class given is functional. The gist of the method:
(§1)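 CF-1 mice (22–28 g) were dosed retrobulbar with test agent or vehicle (0.9% saline, 5 mL/kg), 5 or 30 min before a bolus retrobulbar injection of NMDA (25 mg/kg) in saline into the other eye. The endpoint was prevention of death from seizures. ED50 came from at least three half-log doses with 10 mice per dose.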

Assay [4] has as its target Glutamate NMDA receptor. Put plainly: NMDA receptor antagonistic activity was assessed from the ability to displace [3H]CPP29,30 from rat cortical membranes. The method in brief: (§2)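 Crude synaptic membranes came from Long-Evans male rat forebrain (minus cerebellum and brainstem) and were treated with 0.01% Triton X-100 for 30 min at 37 °C, then washed. Membranes (200–400 µg protein/mL) were incubated with 10 nM [³H]CPP in 50 mM Tris-HCl, pH 7.6, for 15 min at 23 °C, in triplicate, and separated by centrifugation. Nonspecific binding was defined with 1 mM L-glutamate. IC50 came from a nonlinear fit of four or more concentrations.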

In assay [5] the target is T1, Glutamate NMDA receptor (Rattus norvegicus) (UniProt P35439+Q00959+Q00960+Q00961+Q62645+Q8VHN2+Q9R1M7). Put plainly: NMDA receptor antagonistic ability of 100 uM of compound was assessed from the ability to displace [3H]CPP29,30 from rat cortical membranes. The settings on record: Membrane. The class given is cell membranes.
Assay [6] has as its target T1, Glutamate NMDA receptor (Rattus norvegicus). The assay can be described thus: N-methyl-D-aspartate glutamate receptor antagonistic ability of 100 uM of compound was assessed from the ability to displace [3H]CPP29,30 from rat cortical membranes. The class given is cell membranes. Particulars: Membrane.
For assay [7], the species on record is Mus musculus. The assay can be described thus: Compound was tested for the maximum dose that protects from NMDA-induced death in mice; Inactive. The class given is functional. The method in brief: (§3)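 CF-1 mice (22–28 g) got the test agent by retrobulbar iv injection in 0.9% saline (5 mL/kg), then NMDA 25 mg/kg retrobulbar iv 5 or 30 min later. Doses were tested up to 30 mg/kg, scoring protection from lethal seizures.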

In assay [8] the target is Glutamate NMDA receptor. The assay can be described thus: NMDA receptor antagonistic activity was assessed from the ability to displace [3H]CPP29,30 from rat cortical membranes. The gist of the method: as §2
Assay [9] deals with Glutamate NMDA receptor. The assay can be described thus: NMDA receptor antagonistic activity was assessed in vitro by the assement of ability to inhibit glutamate-induced accumulation of [Ca2+] in cultured rat cortical neurons. The class given is functional. The method in brief:
(§4)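 Cortical neurons from E18 Sprague-Dawley rat fetuses were tested 14–16 days after plating. Cells were exposed for 30 min at 37 °C to 100 µM L-glutamate with ⁴⁵Ca²⁺ (2 µCi/mL) in Mg-free HBSS containing 1.4 mM CaCl₂ at pH 7.4, then washed and lysed for counting. Baseline uptake was subtracted. IC50 came from at least four half-log concentrations with six or more replicates each.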

The species entered for assay [10] is Mus musculus. The assay can be described thus: NMDA receptor antagonist activity was measured as ataxia (the inability of the mice to cling to screen platform upon its inversion.). It is filed as functional. The method in brief: (§5)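 CF-1 mice (22–28 g) were dosed retrobulbarly with test agent or vehicle (0.9% saline, 5 mL/kg). Just before the NMDA challenge they were placed on an inverted screen. Ataxia was scored as failure to cling to the platform after inversion, and ED50 values were derived from dose-response data.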

For assay [11], the system named is Mus musculus. The assay can be described thus: NMDA receptor antagonist activity of compound was demonstarted in vivo, by the inhibition of NMDA-induced lethality in mouse. It is filed as functional. The gist of the method: as §1
Assay [12] concerns the target Glutamate NMDA receptor. Put plainly: (§6) N-methyl-D-aspartate glutamate receptor antagonistic activity was assessed from the ability to displace [3H]CPP29,30 from rat cortical membranes. The method in brief:
as §2

The species entered for assay [13] is Mus musculus. Put plainly: N-methyl-D-aspartate glutamate receptor antagonist activity of compound was demonstarted by the inhibition of NMDA-induced lethality in mouse. The class given is functional. The method in brief: as §1
The species entered for assay [14] is Mus musculus. Put plainly: N-methyl-D-aspartate glutamate receptor antagonist activity was measured as ataxia (the inability of the mice to cling to screen platform upon its inversion.). It is filed as functional. The method in brief: as §5
Assay [15] deals with Glutamate NMDA receptor. Put plainly: N-methyl-D-aspartate glutamate receptor antagonistic activity was assessed from the ability to inhibit glutamate-induced accumulation of [Ca2+] in cultured rat cortical neurons. The class given is functional. The method in brief:
as §4

The species named for assay [16] is Mus musculus. Put plainly: Compound was tested for the maximum dose that protects from NMDA-induced death. It is filed as functional. The gist of the method:
as §3

The target in assay [17] is T1, Glutamate NMDA receptor (Rattus norvegicus). Put plainly: N-methyl-D-aspartate glutamate receptorA antagonistic activity was assessed from the ability to inhibit glutamate-induced accumulation of [Ca2+] in cultured rat cortical neurons;IA means Compound was inactive up to 250 uM. It is filed as functional. The method in brief: as §4
Assay [18] relates to Mus musculus. Put plainly: N-methyl-D-aspartate glutamate receptor antagonist activity of compound was demonstarted by the inhibition of NMDA-induced lethality in mouse;IA means Compound was inactive at 30 mg/kg when examined after 5 or 30 min after iv dosing. It is filed as functional, organism-based. Also noted: dose 30 mg/kg. The method in brief: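 CF-1 mice (22–28 g) received test agent or vehicle (0.9% saline, 5 mL/kg) by retrobulbar injection 5 min before a bolus retrobulbar NMDA dose of 25 mg/kg in saline, which causes lethal seizures in untreated controls. Protection from death was scored. ED50 came from dose-response curves of at least three half-log doses with 10 mice per dose.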

Assay [19] relates to Mus musculus. Put plainly: N-methyl-D-aspartate glutamate receptor antagonist activity was measured as ataxia (the inability of the mice to cling to screen platform upon its inversion; IA means Compound was inactive at 30 mg/kg when examined after 5 or 30 min after iv dosing. The class given is functional, organism-based. Also noted: dose 30 mg/kg. The gist of the method:
as §5

In assay [20] the test system is Mus musculus. The assay can be described thus: Compound was tested in vivo for the maximum dose that protects from NMDA-induced death in mice; Inactive. The class given is functional. The gist of the method:
as §3

For assay [21], the target named is Glutamate NMDA receptor. The description is as §6. The source holds these as a separate data set.

Activity calls are given as the source filed them. The calls are words filed in the database; no cut-off is given here.

For orientation: IC50 means the concentration needed to halve the response being measured. Read a low IC50 as greater potency in that assay. What is called ED50 is the dose that gives a 50% effect, or the effect in half of the subjects. A higher ED50 goes with a need for a large dose. Consider `NC(CCCCCP(=O)(O)O)C(=O)O` (stereo not drawn) [AP-7], for which the IC50 at Glutamate NMDA receptor [1] is 46 µM; at Glutamate NMDA receptor [4] it was 0.8 µM. The values for the ED50 in the assay with Mus musculus [2] and in the assay with Mus musculus [3] were 17 mg/kg and 56 mg/kg, respectively. Regarding `NC(C(=O)O)c1ccc(CCP(=O)(O)O)cc1` (stereo not drawn), the I in assay [5] came out at 4%. For `NC(Cc1cccc(CP(=O)(O)O)c1)C(=O)O` (stereo not drawn), in [5], the I amounted to 1%. In assay [6], `NC(Cc1ccccc1P(=O)(O)O)C(=O)O` (stereo not drawn) returned an I of 3%. The same measure, in the same setting: the same measure for `NC(Cc1cccc(P(=O)(O)O)c1)C(=O)O` (stereo not drawn): 15%; for `NC(CCc1ccccc1CP(=O)(O)O)C(=O)O` (stereo not drawn): 54%. For the compound `NC(C(=O)O)c1cccc(P(=O)(O)O)c1` (stereo not drawn), the Max dose in the assay listed under Mus musculus [7] came out at 30 mg/kg. Moreover, at Glutamate NMDA receptor [4], the half-maximal inhibitory concentration (IC50) was found to be 17.4 µM.

In the case of `NC(C(=O)O)c1cccc(CCP(=O)(O)O)c1` (stereo not drawn), the I in assay [5] was found to be 35%.

For the compound `NC(C(=O)O)c1ccc(CP(=O)(O)O)cc1` (stereo not drawn), the IC50 was determined as 1.01 µM at Glutamate NMDA receptor [8] and 58 µM against Glutamate NMDA receptor [9]. Also, the median effective dose (ED50) in the assay filed under Mus musculus [10] was determined as 19 mg/kg; in the assay on Mus musculus [11], 8 mg/kg. For the compound `NC(Cc1cccc(CCP(=O)(O)O)c1)C(=O)O` (stereo not drawn), the I in assay [6] worked out at 19%. In the case of `NC(Cc1ccc(CP(=O)(O)O)cc1)C(=O)O` (stereo not drawn), the IC50 was determined as 3.3 µM at Glutamate NMDA receptor [12] and 378 µM against Glutamate NMDA receptor [15]. Moreover, the ED50 in the assay listed under Mus musculus [13] and in the assay listed under Mus musculus [14] was 74 mg/kg throughout.

For the compound `NC(Cc1ccc(P(=O)(O)O)cc1)C(=O)O` (stereo not drawn), the I in [5] was 10%. As for `NC(Cc1ccccc1CCP(=O)(O)O)C(=O)O` (stereo not drawn), the Max dose in the assay listed under Mus musculus [16] was determined as 30 mg/kg. For the same compound, the IA result (in [17]; in the assay with Mus musculus [18]; in the assay with Mus musculus [19]) was “inactive” in each case. The IC50 at Glutamate NMDA receptor [12] turned out to be 60.9 µM. Compound `NC(C(=O)O)c1cccc(CP(=O)(O)O)c1` (stereo not drawn) yielded a Max dose in the assay with Mus musculus [20] of 60 mg/kg. This compound displayed an IC50 at Glutamate NMDA receptor [4] of 9.3 µM. In [5], `NC(CCCc1ccccc1CP(=O)(O)O)C(=O)O` (stereo not drawn) came in with an I of 46%. The same measure, in the same setting: for `NC(C(=O)O)c1ccc(P(=O)(O)O)cc1` (stereo not drawn) the value was 10%; for `NC(C(=O)O)c1ccc(CCCP(=O)(O)O)cc1` (stereo not drawn), 20%. Compound `O=C(O)C1CN(CCCP(=O)(O)O)CCN1` (stereo not drawn) showed an IC50 on Glutamate NMDA receptor [21] of 0.08 µM.

Values taken from ChEMBL document CHEMBL1124644, “Exploration of phenyl-spaced 2-amino-(5-9)-phosphonoalkanoic acids as competitive N-methyl-D-aspartic acid antagonists” (J Med Chem, 1989).
